Source: EPA's CvTdb concentration-time database

Assays:
Rat [1] = test: concentration in plasma after dosing; details: dosed: Perfluorodecanoic acid, 2 mg/kg, iv, Male, F344
Rat [2] = test: concentration in plasma after dosing; details: dosed: Perfluorodecanoic acid, 2 mg/kg, iv, Male, F344; remark: listed apart in the source
Rat [3] = test: concentration in plasma after dosing; details: 0.25 h; dosed: dichloroacetic acid; 10 mg/kg; oral; Male; Harlan Sprague Dawley
Rat [4] = test: concentration in plasma after dosing; details: 40 min; dosed: dichloroacetic acid; 100 mg/kg; oral; Male; F344
Rat [5] = test: concentration in plasma after dosing; details: 4 h; dosed: Wyeth-14643; 5.0 mg/kg; oral; Male; Sprague-Dawley
Rat [6] = test: concentration in plasma after dosing; details: 2 h; dosed: Wyeth-14643; 2.0 mg/kg; iv; Male; Sprague-Dawley
human [7] = details: dosed: trichloroethylene, 100 ppm, inhalation, duration: 4 hr, person
How it was run: (§1)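 Sampling and analytical methods are those of each source and frequently went unreported. The concentration-versus-time and amount-versus-time points were compiled from published in vivo toxicokinetic studies and two structured collections. Most were digitised from plot screenshots with WebPlotDigitizer, with others copied from tables, in the reported units.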

human [8] = test: amount in urine after dosing (mg cumulative excretion); details: dosed: trichloroethylene, inhalation, duration: 8 hr
How it was run: as §1

Rat [9] = test: concentration in liver after dosing; details: 6 h; dosed: Fluorotelomer alcohol 8+2; 80 mg/kg; oral; Female; Harlan Sprague Dawley
Rat [10] = test: concentration in brain after dosing; details: 3 h; dosed: Fluorotelomer alcohol 8+2; 80 mg/kg; oral; Female; Harlan Sprague Dawley
Rat [11] = test: concentration in brain after dosing; details: 3 h; dosed: Fluorotelomer alcohol 8+2; 80 mg/kg; oral; Female; Harlan Sprague Dawley; remark: listed apart in the source
Rat [12] = test: concentration in kidney after dosing; details: 1 h; dosed: Fluorotelomer alcohol 8+2; 80 mg/kg; oral; Female; Harlan Sprague Dawley
Rat [13] = test: concentration in liver after dosing; details: 5.333 h; dosed: Thiodiglycolic Acid; 20 mg/kg; iv; Female; Harlan Sprague Dawley
Rat [14] = test: concentration in liver after dosing; details: 1 h; dosed: Thiodiglycolic Acid; 20 mg/kg; iv; Female; Harlan Sprague Dawley
Rat [15] = test: concentration in thymus after dosing; details: 40 min; dosed: Thiodiglycolic Acid; 20 mg/kg; iv; Female; Harlan Sprague Dawley
Rat [16] = test: concentration in heart after dosing; details: 6.667 h; dosed: Thiodiglycolic Acid; 20 mg/kg; iv; Female; Harlan Sprague Dawley
Rat [17] = test: concentration in heart after dosing; details: 1 h; dosed: Bis 2-Chloroethoxy Methane; 20 mg/kg; iv; Female; F344
Rat [18] = test: concentration in heart after dosing; details: 3 h; dosed: Bis 2-Chloroethoxy Methane; 20 mg/kg; iv; Female; F344
Rat [19] = test: concentration in heart after dosing; details: 40 min; dosed: Bis 2-Chloroethoxy Methane; 20 mg/kg; iv; Male; F344
Rat [20] = test: concentration in plasma after dosing; details: 2 h; dosed: Bis 2-Chloroethoxy Methane; 20 mg/kg; iv; Female; F344
Rat [21] = test: concentration in thymus after dosing; details: 2 h; dosed: Bis 2-Chloroethoxy Methane; 20 mg/kg; iv; Female; F344
Rat [22] = test: concentration in plasma after dosing; details: 2 h; dosed: Di-n-butyl phthalate; 100 mg/kg; oral; Male; Sprague-Dawley
Rat [23] = test: concentration in plasma after dosing; details: 6 h; dosed: Di-n-butyl phthalate; 100 mg/kg; oral; Male; Sprague-Dawley
Rat [24] = test: concentration in plasma after dosing; details: 0.5 h; dosed: Di-n-butyl phthalate; 50 mg/kg; oral; Male; Sprague-Dawley
Rat [25] = test: concentration in plasma after dosing; details: 10 min; dosed: Di-n-butyl phthalate; 20 mg/kg; iv; Male; Sprague-Dawley
Rat [26] = test: concentration in plasma after dosing; details: 40 min; dosed: Di-n-butyl phthalate; 20 mg/kg; iv; Male; Sprague-Dawley

O=C(O)C(F)(F)C(F)(F)C(F)(F)C(F)(F)C(F)(F)C(F)(F)C(F)(F)C(F)(F)C(F)(F)F [Perfluorodecanoic acid]
concentration in plasma [µg/mL]
Details	5 min	192 h	2520 h
Rat [1]	8.2	3.28	–
Rat [2]	7.33	3.13	0.2

O=C(O)C(Cl)Cl [dichloroacetic acid]
Details	concentration in plasma [µg/mL]
Rat [3]	0.908
Rat [4]	13.8

Cc1cccc(Nc2cc(Cl)nc(SCC(=O)O)n2)c1C
Details	concentration in plasma [µg/mL]
Rat [5]	1.2
Rat [6]	0.67

O=C(O)C(Cl)(Cl)Cl [trichloroacetic acid]
human [7]
Details	amount in urine after dosing [mg]
1 h	0.21
2 h	0.25
4 h	0.57
8 h	2.37
12 h	1.32
16 h	0.93
24 h	2.15
36 h	4.32
48 h	8.17
60 h	7.79
72 h	7.83
84 h	6.95
96 h	4.34
108 h	4.56
120 h	3.32
132 h	3.23
144 h	4
156 h	2.44
168 h	1.44
180 h	2.55

human [8]
Details	amount in urine
7.504 h, 97 ppm	6.26
7.706 h, 97 ppm	3.69
10.24 h, 54 ppm	5.68
11.01 h, 54 ppm	9.23
23.46 h, 97 ppm	32.7
23.84 h, 97 ppm	36.5
24.26 h, 54 ppm	25.8
24.54 h, 54 ppm	30.2
47.49 h, 97 ppm	113
47.71 h, 97 ppm	101
48.03 h, 54 ppm	88.6
48.27 h, 54 ppm	72
70.31 h, 97 ppm	166
70.67 h, 97 ppm	141
71.68 h, 54 ppm	124
71.91 h, 54 ppm	110
95.13 h, 97 ppm	201
95.58 h, 54 ppm	177
95.7 h, 97 ppm	168
96.05 h, 54 ppm	145
119.2 h, 97 ppm	224
119.67 h, 97 ppm	190
119.76 h, 54 ppm	194
119.83 h, 54 ppm	164
142.97 h, 97 ppm	249
143.27 h, 97 ppm	206
143.82 h, 54 ppm	178
143.83 h, 54 ppm	217
167.26 h, 97 ppm	260
167.56 h, 97 ppm	217
167.82 h, 54 ppm	232
168.41 h, 54 ppm	188
191.33 h, 54 ppm	199
191.56 h, 97 ppm	269
191.61 h, 54 ppm	245
191.66 h, 97 ppm	224

OCCC(F)(F)C(F)(F)C(F)(F)C(F)(F)C(F)(F)C(F)(F)C(F)(F)C(F)(F)F [Fluorotelomer alcohol 8+2]
Details	concentration in brain [ng/g]	concentration in kidney [ng/g]	concentration in liver [ng/g]
Rat [9]	–	–	2020
Rat [10]	7770	–	–
Rat [11]	9550	–	–
Rat [12]	–	3330	–

O=C(O)CSCC(=O)O [Thiodiglycolic Acid]
Details	concentration in heart [ng/g]	concentration in liver [ng/g]	concentration in thymus [ng/g]
Rat [13]	–	2510	–
Rat [14]	–	62700	–
Rat [15]	–	–	3420
Rat [16]	262	–	–

ClCCOCOCCCl [Bis 2-Chloroethoxy Methane]
Details	concentration in heart [ng/g]	concentration in plasma [µg/mL]	concentration in thymus [ng/g]
Rat [17]	1380	–	–
Rat [18]	158	–	–
Rat [19]	6920	–	–
Rat [20]	–	0.15	–
Rat [21]	–	–	264

CCCCOC(=O)c1ccccc1C(=O)O [Mono-n-butyl phthalate]
Details	concentration in plasma [µg/mL]
Rat [22]	1.29
Rat [23]	16.9
Rat [24]	20.5
Rat [25]	28.8
Rat [26]	8.27
